# Assay results as given in ChEMBL document CHEMBL4118270, “Synthesis, in vitro and in silico studies of novel potent urease inhibitors: N-[4-({5-[(3-Un/substituted-anilino-3-oxopropyl)sulfanyl]-1,3,4-oxadiazol-2-yl}methyl)-1,3-thiazol-2-yl]benzamides” (Bioorg Med Chem, 2018).
# How the values were obtained:
# Urease = Urease (Helicobacter pylori, UniProt Q0PXQ5); experiment: Inhibition of Campylobacter pylori urease preincubated for 5 mins followed by urea addition measured after 10 mins by Berthelot assay
# Sequence of Urease (Q0PXQ5 whole entry): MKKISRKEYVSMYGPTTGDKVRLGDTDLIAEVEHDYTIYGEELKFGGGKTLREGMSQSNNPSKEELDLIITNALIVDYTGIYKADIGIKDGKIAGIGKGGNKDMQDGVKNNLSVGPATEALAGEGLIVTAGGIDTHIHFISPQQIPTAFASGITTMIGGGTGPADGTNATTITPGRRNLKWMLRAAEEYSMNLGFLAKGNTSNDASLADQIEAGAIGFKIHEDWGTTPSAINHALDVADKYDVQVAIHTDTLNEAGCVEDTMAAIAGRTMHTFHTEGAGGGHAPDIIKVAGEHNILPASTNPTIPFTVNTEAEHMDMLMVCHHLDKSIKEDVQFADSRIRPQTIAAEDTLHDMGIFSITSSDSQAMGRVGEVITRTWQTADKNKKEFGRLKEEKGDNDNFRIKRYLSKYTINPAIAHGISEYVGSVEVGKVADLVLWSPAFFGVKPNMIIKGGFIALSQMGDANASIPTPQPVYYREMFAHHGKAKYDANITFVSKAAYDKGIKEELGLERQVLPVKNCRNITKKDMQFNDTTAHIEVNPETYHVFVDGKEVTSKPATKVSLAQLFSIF
# Outline: (§1)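 Modified Berthelot assay in pH 7.0 phosphate buffer. Sample and enzyme (0.135 units) are pre-incubated 5 min at 37 °C. Urea (20 mM stock) is added and incubated 10 min at 37 °C. […] IC50 is fitted from dilution series. Mean ± SEM, n = 3.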
# [1] = target: Urease (Helicobacter pylori) (UniProt Q0PXQ5); experiment: Inhibition of Campylobacter pylori urease preincubated for 5 mins followed by urea addition measured after 10 mins by Berthelot assay relative to control; set-up: concentration or dose not given beside the values; outline: as §1
# Sequence of Urease (Helicobacter pylori) (Q0PXQ5 as listed by the source): as the sequence (Q0PXQ5 whole entry) above
Compound,IC50 (Urease) [µM],inhibition [1] [%]
CCc1ccccc1NC(=O)CCSc1nnc(Cc2csc(NC(=O)c3ccccc3)n2)o1,2.58,98.7
Cc1cccc(C)c1NC(=O)CCSc1nnc(Cc2csc(NC(=O)c3ccccc3)n2)o1,2.79,98.5
Cc1cccc(NC(=O)CCSc2nnc(Cc3csc(NC(=O)c4ccccc4)n3)o2)c1,12.2,84.8
Cc1cc(C)cc(NC(=O)CCSc2nnc(Cc3csc(NC(=O)c4ccccc4)n3)o2)c1,52.1,64.8
NC(N)=S [THIOUREA],21.1,
Cc1ccc(NC(=O)CCSc2nnc(Cc3csc(NC(=O)c4ccccc4)n3)o2)cc1C,34.2,76.5
O=C(CCSc1nnc(Cc2csc(NC(=O)c3ccccc3)n2)o1)Nc1ccccc1,2.95,98.5
Cc1ccccc1NC(=O)CCSc1nnc(Cc2csc(NC(=O)c3ccccc3)n2)o1,7.47,98.2
Cc1cccc(NC(=O)CCSc2nnc(Cc3csc(NC(=O)c4ccccc4)n3)o2)c1C,48.2,69.8
Cc1ccc(C)c(NC(=O)CCSc2nnc(Cc3csc(NC(=O)c4ccccc4)n3)o2)c1,15.2,77.9
CCc1ccc(NC(=O)CCSc2nnc(Cc3csc(NC(=O)c4ccccc4)n3)o2)cc1,43.2,74.2
Cc1ccc(NC(=O)CCSc2nnc(Cc3csc(NC(=O)c4ccccc4)n3)o2)cc1,29.2,76.4
CCOc1ccc(NC(=O)CCSc2nnc(Cc3csc(NC(=O)c4ccccc4)n3)o2)cc1,23.2,88.8
